Tests used:
Assay type in all cases: functional
[1] = organism: Mus musculus; assay: Inhibitory activity against nitric oxide production in LPS-activated mouse peritoneal macrophages
Summary of the method: (§1)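 Peritoneal exudate cells from male ddY mice, 5 × 10^5 cells/well, pre-cultured 1 h at 37 °C in RPMI 1640 with 5% FCS. Nonadherent cells washed off; adherent macrophages (>95%) given 10 µg/mL LPS plus test compound (DMSO, final 0.5%) for 20 h. Nitrite in medium measured by Griess reagent. Inhibition calculated relative to LPS-stimulated and unstimulated wells; IC50 determined graphically (N=4).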

[2] = organism: Mus musculus; assay: Compound (at 100 uM) was tested for inhibition against nitric oxide production in LPS-activated mouse peritoneal macrophages; summary of the method: as §1
[3] = organism: Mus musculus; assay: Compound was tested for inhibitory activity against nitric oxide production in LPS-activated mouse peritoneal macrophages (*,showed cytotoxicity at 100 uM)
[4] = organism: Mus musculus; assay: Compound (at 10 uM) was tested for inhibition against nitric oxide production in LPS-activated mouse peritoneal macrophages
[5] = organism: Mus musculus; assay: Compound was tested for inhibitory activity against nitric oxide production in LPS-activated mouse peritoneal macrophages (*,showed cytotoxicity at 30 uM)
[6] = organism: Mus musculus; assay: Compound (at 30 uM) was tested for inhibition against nitric oxide production in LPS-activated mouse peritoneal macrophages

COc1cc(O[C@@H]2O[C@H](CO)[C@@H](O)[C@H](O)[C@H]2O)c2c(O)c(C(C)=O)c(C)cc2c1
IC50 [1]: 69 µM

Cc1cc(O)c2c(c1)C(=O)c1cccc(O[C@@H]3O[C@H](COC(=O)c4cc(O)c(O)c(O)c4)[C@@H](O)[C@H](O)[C@H]3O)c1C2=O
IC50 [1]: > 100 µM
inhibition at 100 µM [2]: 31%

OC[C@H]1O[C@@H](Oc2cc(CCc3cc(O)cc(O)c3)ccc2O)[C@H](O)[C@@H](O)[C@@H]1O
IC50 [1]: > 100 µM
inhibition at 100 µM [2]: 6%

OC[C@H]1O[C@@H](Oc2cc(/C=C/c3cc(O)cc(O)c3)ccc2O)[C@H](O)[C@@H](O)[C@@H]1O
IC50 [1]: > 100 µM
inhibition at 100 µM [2]: 10%

COc1cc(O)cc(/C=C/c2ccc(OC)c(OC)c2)c1
IC50 [3]: 19 µM

COc1ccc(CCc2cc(O)cc(O)c2)cc1O
IC50 [1]: 49 µM

COc1cc(/C=C/c2cc(O)cc(O)c2)ccc1O
IC50 [1]: 63 µM

COc1ccc(CCc2cc(O)cc(O[C@@H]3O[C@H](CO)[C@@H](O)[C@H](O)[C@H]3O)c2)cc1O
IC50 [1]: > 100 µM
inhibition at 100 µM [2]: 8%

C(=C\c1ccccc1)/c1ccccc1
IC50 [1]: > 100 µM
inhibition at 100 µM [2]: 21%

COc1ccc(/C=C/c2cc(O)cc(O)c2)cc1O
IC50 [1]: 48 µM

COC[C@H]1O[C@@H](Oc2cc(/C=C/c3cc(OC)cc(OC)c3)ccc2OC)[C@H](OC)[C@@H](OC)[C@@H]1OC
IC50 [1]: 27 µM

COc1cc(/C=C/c2cc(O)cc(O[C@@H]3O[C@H](CO)[C@@H](O)[C@H](O)[C@H]3O)c2)ccc1O
IC50 [1]: > 100 µM
inhibition at 100 µM [2]: 5%

COc1ccc(/C=C/c2cc(O)cc(O[C@@H]3O[C@H](CO)[C@@H](O)[C@H](O)[C@H]3O)c2)cc1
IC50 [1]: > 100 µM
inhibition at 100 µM [2]: 13%

COc1ccc(/C=C/c2cc(O)cc(O[C@@H]3O[C@H](COC(=O)c4cc(O)c(O)c(O)c4)[C@@H](O)[C@H](O)[C@H]3O)c2)cc1O
IC50 [1]: 11 µM

COc1ccc(/C=C/c2cc(O)cc(O[C@@H]3O[C@H](CO)[C@@H](O)[C@H](O)[C@H]3OC(=O)c3cc(O)c(O)c(O)c3)c2)cc1O
IC50 [1]: 13 µM

O=C1c2cccc(O)c2C(=O)c2c(O[C@@H]3O[C@H](CO)[C@@H](O)[C@H](O)[C@H]3O)cc(CO)cc21
IC50 [1]: > 100 µM
inhibition at 100 µM [2]: 46%

Oc1cc(O)cc(CCc2ccc(O)c(O)c2)c1
IC50 [1]: 32 µM

COc1cc(/C=C/c2ccc(OC)c(O)c2)cc(OC)c1
IC50 [3]: 23 µM

COC[C@H]1O[C@@H](Oc2cc(/C=C/c3ccc(OC)c(OC)c3)cc(OC)c2)[C@H](OC)[C@@H](OC)[C@@H]1OC
IC50 [1]: 5.8 µM

c1ccc(CCc2ccccc2)cc1
IC50 [1]: > 100 µM
inhibition at 100 µM [2]: 26%

COc1cc(/C=C/c2ccc(OC)c(OC)c2)cc(OC)c1 [(E)-3,4,3',5'-TETRAMETHOXYSTILBENE]
IC50 [1]: 28 µM

O=C1c2cccc(O)c2C(=O)c2c(O)cc(CO)cc21 [ALOE-EMODIN]
inhibition at 10 µM [4]: 38%
IC50 [5]: > 10 µM

O=C(/C=C/c1ccc(O)c(O)c1)OCCc1ccccc1 [CAFFEIC ACID PHENETHYL ESTER]
IC50 [1]: 40 µM

Cc1cc(O[C@@H]2O[C@H](CO)[C@@H](O)[C@H](O)[C@H]2O)c2c(c1)C(=O)c1cccc(O)c1C2=O [CHRYSOPHANEIN]
IC50 [1]: > 100 µM
inhibition at 100 µM [2]: 20%

Cc1cc(O)c2c(c1)C(=O)c1cccc(O)c1C2=O [CHRYSOPHANOL]
IC50 [1]: > 100 µM
inhibition at 100 µM [2]: 2%

Oc1ccc(CCc2cc(O)cc(O)c2)cc1 [DIHYDRORESVERATROL]
IC50 [1]: 76 µM

O=C(O)c1cc(O)c(O)c(O)c1 [GALLIC ACID]
IC50 [1]: 63 µM

Oc1cc(O)cc(/C=C/c2ccc(O)c(O)c2)c1 [PICEATANNOL]
IC50 [1]: 23 µM

Cc1cc(O)c2c(c1)C(=O)c1cccc(O[C@@H]3O[C@H](CO)[C@@H](O)[C@H](O)[C@H]3O)c1C2=O [PULMATIN]
IC50 [1]: > 100 µM
inhibition at 100 µM [2]: 31%

COc1ccc(/C=C/c2cc(O)cc(O)c2)cc1 [RESVERATROL 4'-METHYL ETHER]
IC50 [3]: > 30 µM
inhibition at 30 µM [6]: 13%

Oc1ccc(/C=C/c2cc(O)cc(O)c2)cc1 [RESVERATROL]
IC50 [1]: 68 µM

COc1ccc(/C=C/c2cc(O)cc(O[C@@H]3O[C@H](CO)[C@@H](O)[C@H](O)[C@H]3O)c2)cc1O [RHAPONTIN]
IC50 [1]: > 100 µM
inhibition at 100 µM [2]: 25%

COc1ccc(/C=C/c2cc(OC)cc(OC)c2)cc1 [TRISMETHOXYRESVERATROL]
IC50 [1]: 22 µM
